In paper PMC10204345 (European Journal of Medicinal Chemistry, 2023):
Like-named read-outs stand apart in the source and are kept apart here.

Key:
SARS-CoV-2 3CL^pro = SARS-CoV-2 3CL^pro (Severe acute respiratory syndrome coronavirus 2, UniProt P0DTD1); type: biochemical
[1] = Microsomal stability assay, mouse; type: in vitro ADME; details: microsomes, pH 7.41
Outline: (§1)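 Liver microsomes in 100 mM potassium buffer with 5 mM MgCl₂, pH 7.41; test compound at 1 μM. Compound-microsome spiking mix (1.5 μM compound, 0.75 mg/mL microsomes) pre-incubated at 37 °C for 5 min, then started with NADPH (6 mM stock). Sampled at 0, 5, 15, 30 and 45 min, quenched with acetonitrile containing internal standard, centrifuged; supernatant diluted in water for LC/MS.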

[2] = Microsomal stability assay, human; type: in vitro ADME; details: microsomes, pH 7.41
Outline: as §1

[3] = Single-dose pharmacokinetics in ICR mice; type: in vivo; details: single-dose oral administration 20 mg/kg
Outline: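 Mice randomly split into IV and PO groups, three per group; single dose 10 mg/kg IV or 20 mg/kg oral. After oral dosing, blood taken at 0.25, 0.5, 1, 2, 4, 6, 8 and 24 h. Plasma (20 μL) protein-precipitated with methanol containing 100 ng/mL internal standard, vortexed, centrifuged at 18000g for 10 min, analysed by LC-MS/MS. AUC(0-t) derived by pharmacokinetic modelling.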

Row | Compound | decrease of 3CL^pro inhibitory activity compared to 11b (SARS-CoV-2 3CL^pro) [folds] | half-life at 0.75 h, 1 µM [1] [min] | half-life at 0.75 h, 1 µM [2] [min] | other results
1 | CC(C)(C)OC(=O)N[C@H](C(=O)N1[C@@H]2CC[C@@H](C2)[C@H]1C(=O)N[C@@H](C[C@@H]1CCNC1=O)C(=O)c1nc2ccccc2s1)C(C)(C)C [11a, tert-butyl ((S)-1-((1R,3S,4S)-3-(((S)-1-(benzo[d]thiazol-2-yl)-1-oxo-3-((S)-2-oxopyrrolidin-3-yl)propan-2-yl)carbamoyl)-2-azabicyclo[2.2.1]heptan-2-yl)-3,3-dimethyl-1-oxobutan-2-yl)carbamate] | 45 |  |  | 
2 | CC(C)(C)[C@H](NC(=O)C(F)(F)F)C(=O)N1[C@@H]2CC[C@@H](C2)[C@H]1C(=O)N[C@@H](C[C@@H]1CCNC1=O)C(=O)c1nc2ccccc2s1 [11b, (1R,3S,4S)-N-((S)-1-(benzo[d]thiazol-2-yl)-1-oxo-3-((S)-2-oxopyrrolidin-3-yl)propan-2-yl)-2-((S)-3,3-dimethyl-2-(2,2,2-trifluoroacetamido)butanoyl)-2-azabicyclo[2.2.1]heptane-3-carboxamide] |  | 7.74 | 11.6 | 
3 | CC(C)(F)C(=O)N[C@H](C(=O)N1[C@@H]2CC[C@@H](C2)[C@H]1C(=O)N[C@@H](C[C@@H]1CCNC1=O)C(=O)c1nc2ccccc2s1)C(C)(C)C [11c, (1R,3S,4S)-N-((S)-1-(benzo[d]thiazol-2-yl)-1-oxo-3-((S)-2-oxopyrrolidin-3-yl)propan-2-yl)-2-((S)-2-(2-fluoro-2-methylpropanamido)-3,3-dimethylbutanoyl)-2-azabicyclo[2.2.1]heptane-3-carboxamide] |  | 4.82 | 18 | decrease of 3CL^pro inhibitory activity compared to 11b (SARS-CoV-2 3CL^pro; ratio of IC50 to that of 11b): 11 folds
4 | [2H]C([2H])([2H])C(=O)N[C@H](C(=O)N1[C@@H]2CC[C@@H](C2)[C@H]1C(=O)N[C@@H](C[C@@H]1CCNC1=O)C(=O)c1nc2ccccc2s1)C(C)(C)C [11d, (1R, 3S, 4S)-2-((S)-2-(acetamido-2,2,2-d3)-3,3-dimethylbutanoyl) -N-((S)-1-(benzo[d]thiazol-2-yl)-1-oxo-3-((S)-2-oxopyrrolidin-3-yl)propan-2-yl)-2-azabicyclo [2.2.1] heptane-3-carboxamide] | 5 | 33.8 | 42.2 | 
5 | CC(C)(C)[C@H](NS(=O)(=O)C(F)(F)F)C(=O)N1[C@@H]2CC[C@@H](C2)[C@H]1C(=O)N[C@@H](C[C@@H]1CCNC1=O)C(=O)c1nc2ccccc2s1 [11e, (1R, 3S, 4S)-N-((S)-1-(benzo[d]thiazol-2-yl)-1-oxo-3-((S)-2-oxopyrrolidin-3-yl)propan-2-yl)-2-((S)-3,3-dimethyl-2-((trifluoromethyl)sulfonamido)butanoyl)-2-azabicyclo [2.2.1] heptane-3-carboxamide] | 8 |  |  | AUC(0-t) higher than that of 11b [3]: 2.4 times; AUC(0-t) higher than that of nirmatrelvir [3]: 5 times; half-life at 1 μM [1]: > 120 min; half-life at 1 μM [2]: > 120 min
6 | CN(C)S(=O)(=O)N[C@H](C(=O)N1[C@@H]2CC[C@@H](C2)[C@H]1C(=O)N[C@@H](C[C@@H]1CCNC1=O)C(=O)c1nc2ccccc2s1)C(C)(C)C [11f, (1R, 3S, 4S)-N-((S)-1-(benzo[d]thiazol-2-yl)-1-oxo-3-((S)-2-oxopyrrolidin-3-yl)propan-2-yl)-2-((S)-2-((N,N-dimethylsulfamoyl)amino)-3,3-dimethylbutanoyl)-2-azabicyclo [2.2.1] heptane-3-carboxamide] |  | 0.85 | 3.25 | 
7 | CC(C)(C)OC[C@H](NS(=O)(=O)C(F)(F)F)C(=O)N1[C@@H]2CC[C@@H](C2)[C@H]1C(=O)N[C@@H](C[C@@H]1CCNC1=O)C(=O)c1nc2ccccc2s1 [11g, (1R, 3S, 4S)-N-((S)-1-(benzo[d]thiazol-2-yl)-1-oxo-3-((S)-2-oxopyrrolidin-3-yl)propan-2-yl)-2-(O-(tert-butyl)-N-((trifluoromethyl)sulfonyl)-L-seryl)-2-azabicyclo [2.2.1] heptane-3-carboxamide] |  |  |  | decrease of enzyme activity compared to 11e (SARS-CoV-2 3CL^pro): 3 times
8 | COc1ccc(C[C@H](NS(=O)(=O)C(F)(F)F)C(=O)N2[C@@H]3CC[C@@H](C3)[C@H]2C(=O)N[C@@H](C[C@@H]2CCNC2=O)C(=O)c2nc3ccccc3s2)cc1 [11h, (1R, 3S, 4S)-N-((S)-1-(benzo[d]thiazol-2-yl)-1-oxo-3-((S)-2-oxopyrrolidin-3-yl)propan-2-yl)-2-((S)-3-(4-methoxyphenyl)-2-((trifluoromethyl)sulfonamido)propanoyl)-2-azabicyclo [2.2.1] heptane-3-carboxamide] |  |  |  | decrease of enzyme activity compared to 11e (SARS-CoV-2 3CL^pro): 6 times
9 | CC(C)(C)[C@H](NC(=O)C(F)(F)F)C(=O)N1C[C@H]2[C@@H]([C@H]1C(=O)N[C@H](C#N)C[C@@H]1CCNC1=O)C2(C)C [nirmatrelvir, reference compound] |  | 17.7 | 35.5 | 
